Common to all, as to format: functional, organism-based
In test [1] the test system is SARS-CoV-2. Briefly: Antiviral activity against pseudovirus SARS-CoV-2 spike protein infected in HEK293T cells overexpressing ACE2 assessed as inhibition on pseudovirus infection incubated for 45 hrs by fluorescence microscopy. Particulars: Severe acute respiratory syndrome coronavirus 2, HEK-293T. The method in brief:
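293T-ACE2 cells were seeded at 10 000 per well. Spike-pseudotyped lentivirus carrying a GFP reporter was mixed with 2-fold serial dilutions of compound (in DMSO) or vehicle for 1 h at 37 °C, then added to cells with 5 μg/mL Polybrene. After 44 h, cells were fixed and DAPI-stained. Total GFP area was normalized to DAPI and to vehicle (n = 3). IC50 came from a three-parameter logistic fit.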

Test [2] concerns SARS-CoV-2. Kind of test: Antiviral activity against SARS-CoV-2 variant B.1.1.7 strain infected in African green monkey Vero E6 cells assessed as inhibition of viral entry incubated for 1 hr proir to infection and measured after 48 hrs by Focus forming assay. Particulars: Severe acute respiratory syndrome coronavirus 2, B.1.1.7, Vero C1008.
Test [3] relates to SARS-CoV-2. Kind of test: Antiviral activity against SARS-CoV-2 variant B.1.351 strain infected in African green monkey Vero E6 cells assessed as inhibition of viral entry incubated for 1 hr prior to infection and measured after 48 hrs by Focus forming assay. The conditions noted are these: Severe acute respiratory syndrome coronavirus 2, B.1.351, Vero C1008.

We go through two compounds from ChEMBL document CHEMBL5046259, “Cannabinoids Block Cellular Entry of SARS-CoV-2 and the Emerging Variants” (J Nat Prod, 2022).

The structures appear in SMILES notation. In brackets after ≈: the same amount, converted by molar mass.

Consider `C=C(C)[C@@H]1CCC(C)=C[C@H]1c1c(O)cc(CCCCC)c(C(=O)O)c1O` [CANNABIDIOLIC ACID], for which the IC50 turned out to be 7.7 µg/mL (≈ 21.5 µM) in the test on SARS-CoV-2 [1], 11 µg/mL (≈ 30.7 µM) in the test with SARS-CoV-2 [2] and 19 µg/mL (≈ 53 µM) in the test on SARS-CoV-2 [3].
Taken in the same sequence, the figures for `CCCCCc1cc(O)c(C/C=C(\C)CCC=C(C)C)c(O)c1C(=O)O` [CANNABIGEROLIC ACID] were 8.4 µg/mL (≈ 23.3 µM), 26 µg/mL (≈ 72.1 µM) and 35 µg/mL (≈ 97.1 µM).
